Data on 8 compounds can be found in ChEMBL document CHEMBL5136968, “Posttranslational modifications of α-conotoxins: sulfotyrosine and C-terminal amidation stabilise structures and increase acetylcholine receptor binding” (RSC Med Chem, 2021).

What is called pKi is −log10 of the Ki, conventionally taken in molar units. A lower pKi goes with a high Ki. In general, Ki refers to a dissociation constant, usually derived from enzyme kinetics or from competition with a known ligand. A lower Ki goes with higher affinity. The term IC50 denotes the concentration that inhibits the measured activity by half.

Test [1] can be described thus: Displacement of [3H]-epibatidine from Aplysia californica Acetylcholine-binding protein measured after 1 hr by liquid scintillation counter. In a few lines:
(§1)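 Recombinant AChBP expressed in E. coli (IPTG induction, 16 °C), coated onto wells at 1 ng μL−1. Incubated 1 h at 4 °C with [3H]-epibatidine (1 nM final) and increasing peptide in PBS with 0.05% BSA. Unbound ligand washed off; bound radioactivity counted by liquid scintillation. One-site competition fit gives Ki. Triplicate, three independent experiments; pKi as mean with 95% CI.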
A general note: In a radioligand displacement assay an active substance lowers the binding of a labelled ligand.

The target in test [2] is Acetylcholine-binding protein (Lymnaea stagnalis, UniProt P58154). In words: Displacement of [3H]-epibatidine from Lymnaea stagnalis Acetylcholine-binding protein measured after 1 hr by liquid scintillation counter. In a few lines: as §1
The target of test [3] is Neuronal acetylcholine receptor; alpha3/beta4 (Homo sapiens, UniProt P30926+P32297). The experiment in a line: Antagonist activity at human alpha3beta4 nAChR in SH-SY5Y cells assessed as inhibition of calcium flux by FLIPR assay. The class given is cell-based. In a few lines:
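SH-SY5Y cells (endogenous α3β4), grown in RPMI with 15% FBS, plated 100 000/well and cultured 48 h. Loaded with calcium 4 dye for 30 min at 37 °C. Peptides in PSS (pH 7.4) added 10 min before nicotine 30 μM. Fluorescence read at 470–495 nm excitation, 515–575 nm emission, every 1 s. Normalised to maximal nicotine response; four-parameter Hill fit; pIC50. Triplicate, three independent experiments.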
A general note: Calcium flux is commonly read through the fluorescence of an indicator in the cells.

Molecules are shown by their SMILES. Positions of bridges follow the written chain, without caps; N, C: chain ends. Non-standard residues stand in square brackets, D forms with d. Residues, ends and D or L forms follow the SMILES beside them. sY = N[C@@H](Cc1ccc(OS(=O)(=O)O)cc1)C(=O)O

Neuronal acetylcholine receptor; alpha3/beta4, sequence (P30926 whole entry): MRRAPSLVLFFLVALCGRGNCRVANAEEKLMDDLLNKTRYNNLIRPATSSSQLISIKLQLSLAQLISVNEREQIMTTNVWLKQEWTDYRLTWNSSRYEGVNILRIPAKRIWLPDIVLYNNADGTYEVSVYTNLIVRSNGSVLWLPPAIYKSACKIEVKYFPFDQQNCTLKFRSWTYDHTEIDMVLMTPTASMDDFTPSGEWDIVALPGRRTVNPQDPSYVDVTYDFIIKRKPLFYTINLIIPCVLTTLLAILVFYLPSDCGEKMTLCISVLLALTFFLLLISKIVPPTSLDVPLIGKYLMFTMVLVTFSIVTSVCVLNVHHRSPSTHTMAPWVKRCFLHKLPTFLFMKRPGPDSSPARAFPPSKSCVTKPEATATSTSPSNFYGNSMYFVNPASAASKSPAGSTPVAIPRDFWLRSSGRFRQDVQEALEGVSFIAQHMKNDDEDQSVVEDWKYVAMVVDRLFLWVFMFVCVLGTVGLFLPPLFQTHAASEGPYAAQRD
Neuronal acetylcholine receptor; alpha3/beta4, sequence (P32297 whole entry): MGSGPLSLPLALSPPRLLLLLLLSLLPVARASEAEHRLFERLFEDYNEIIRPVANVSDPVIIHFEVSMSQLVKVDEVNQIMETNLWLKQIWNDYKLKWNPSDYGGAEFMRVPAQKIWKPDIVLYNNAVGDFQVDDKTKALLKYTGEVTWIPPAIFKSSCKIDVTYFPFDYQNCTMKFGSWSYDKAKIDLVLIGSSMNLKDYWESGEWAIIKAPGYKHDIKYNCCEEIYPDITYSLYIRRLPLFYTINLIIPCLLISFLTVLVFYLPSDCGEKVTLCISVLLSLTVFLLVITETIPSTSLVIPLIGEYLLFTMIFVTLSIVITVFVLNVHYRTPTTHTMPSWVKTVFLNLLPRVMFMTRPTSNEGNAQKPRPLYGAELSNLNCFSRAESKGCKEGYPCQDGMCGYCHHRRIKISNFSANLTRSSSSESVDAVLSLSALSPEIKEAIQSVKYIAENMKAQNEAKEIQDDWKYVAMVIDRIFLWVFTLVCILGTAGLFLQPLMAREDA
Acetylcholine-binding protein, sequence (P58154 whole entry): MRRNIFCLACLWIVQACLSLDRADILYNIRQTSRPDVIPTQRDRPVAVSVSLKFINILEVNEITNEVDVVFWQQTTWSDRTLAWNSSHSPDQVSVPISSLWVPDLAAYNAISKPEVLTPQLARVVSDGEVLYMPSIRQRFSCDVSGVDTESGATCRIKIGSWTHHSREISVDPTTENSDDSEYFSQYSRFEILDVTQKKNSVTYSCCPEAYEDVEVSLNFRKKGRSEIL

Turning to `C[C@@H]1NC(=O)[C@H](C)NC(=O)[C@@H]2CSSC[C@H](NC(=O)CNC(=O)CN)C(=O)N[C@@H](CSSC[C@@H](C(N)=O)NC(=O)[C@H](Cc3ccc(OS(=O)(=O)O)cc3)NC(=O)[C@H](CC(=O)O)NC(=O)[C@H](CCC(N)=O)NC(=O)[C@H](CC(N)=O)NC(=O)[C@H](CC(N)=O)NC1=O)C(=O)N[C@@H](CO)C(=O)N[C@@H](Cc1cnc[nH]1)C(=O)N1CCC[C@H]1C(=O)N[C@@H](C)C(=O)N2`, in test [1], the pKi is recorded as 9.4. The compound further gave an inhibition constant (Ki) in test [2] of 5.37 µM.

Compound `C[C@@H]1NC(=O)[C@H](C)NC(=O)[C@@H]2CSSC[C@H](NC(=O)CNC(=O)CN)C(=O)N[C@@H](CSSC[C@@H](C(=O)O)NC(=O)[C@H](Cc3ccc(O)cc3)NC(=O)[C@H](CC(=O)O)NC(=O)[C@H](CCC(N)=O)NC(=O)[C@H](CC(N)=O)NC(=O)[C@H](CC(N)=O)NC1=O)C(=O)N[C@@H](CO)C(=O)N[C@@H](Cc1cnc[nH]1)C(=O)N1CCC[C@H]1C(=O)N[C@@H](C)C(=O)N2` had a pKi in test [1] of 8. Besides, the inhibition constant (Ki) in test [2] was > 100 µM.

Compound `C[C@@H]1NC(=O)[C@H](C)NC(=O)[C@@H]2CSSC[C@H](NC(=O)CNC(=O)CN)C(=O)N[C@@H](CSSC[C@@H](C(N)=O)NC(=O)[C@H](Cc3ccc(O)cc3)NC(=O)[C@H](CC(=O)O)NC(=O)[C@H](CCC(N)=O)NC(=O)[C@H](CC(N)=O)NC(=O)[C@H](CC(N)=O)NC1=O)C(=O)N[C@@H](CO)C(=O)N[C@@H](Cc1cnc[nH]1)C(=O)N1CCC[C@H]1C(=O)N[C@@H](C)C(=O)N2` displayed a pKi in test [1] of 8.96. The affinity in test [2] corresponds to a Ki of 24.5 µM.

In test [1], `C[C@@H]1NC(=O)[C@H](C)NC(=O)[C@@H]2CSSC[C@H](NC(=O)CNC(=O)CN)C(=O)N[C@@H](CSSC[C@@H](C(=O)O)NC(=O)[C@H](Cc3ccc(OS(=O)(=O)O)cc3)NC(=O)[C@H](CC(=O)O)NC(=O)[C@H](CCC(N)=O)NC(=O)[C@H](CC(N)=O)NC(=O)[C@H](CC(N)=O)NC1=O)C(=O)N[C@@H](CO)C(=O)N[C@@H](Cc1cnc[nH]1)C(=O)N1CCC[C@H]1C(=O)N[C@@H](C)C(=O)N2` had a negative logarithm of the Ki (pKi) of 8.66. The Ki in test [2] was > 100 µM.

Regarding `CSCC[C@@H]1NC(=O)[C@H](CC(N)=O)NC(=O)[C@@H]2CSSC[C@H](NC(=O)CN)C(=O)N[C@@H](CSSC[C@@H](C(N)=O)NC(=O)[C@H](Cc3ccc(O)cc3)NC(=O)[C@H](CC(=O)O)NC(=O)[C@@H]3CCCN3C(=O)[C@H](CC(N)=O)NC(=O)[C@H](CC(N)=O)NC1=O)C(=O)N[C@@H](CO)C(=O)N[C@@H](CC(=O)O)C(=O)N1CCC[C@H]1C(=O)N[C@@H](CCCNC(=N)N)C(=O)N2` (H-GCCSDPRCNMNNPDYC-NH2; disulfide 2-8, 3-16), the IC50 in test [3] is 0.347 µM. For the same compound, the negative logarithm of the Ki (pKi) in test [1] turned out to be 7.57. Moreover, the inhibitory constant (Ki) in test [2] is > 100 µM.

Turning to `CSCC[C@@H]1NC(=O)[C@H](CC(N)=O)NC(=O)[C@@H]2CSSC[C@H](NC(=O)CN)C(=O)N[C@@H](CSSC[C@@H](C(=O)O)NC(=O)[C@H](Cc3ccc(O)cc3)NC(=O)[C@H](CC(=O)O)NC(=O)[C@@H]3CCCN3C(=O)[C@H](CC(N)=O)NC(=O)[C@H](CC(N)=O)NC1=O)C(=O)N[C@@H](CO)C(=O)N[C@@H](CC(=O)O)C(=O)N1CCC[C@H]1C(=O)N[C@@H](CCCNC(=N)N)C(=O)N2` (H-GCCSDPRCNMNNPDYC-OH; disulfide 2-8, 3-16), the IC50 in test [3] was 1.35 µM. In addition, the pKi in test [1] was found to be 6. Further, in test [2], the inhibition constant Ki is > 100 µM.

With `CSCC[C@@H]1NC(=O)[C@H](CC(N)=O)NC(=O)[C@@H]2CSSC[C@H](NC(=O)CN)C(=O)N[C@@H](CSSC[C@@H](C(N)=O)NC(=O)[C@H](Cc3ccc(OS(=O)(=O)O)cc3)NC(=O)[C@H](CC(=O)O)NC(=O)[C@@H]3CCCN3C(=O)[C@H](CC(N)=O)NC(=O)[C@H](CC(N)=O)NC1=O)C(=O)N[C@@H](CO)C(=O)N[C@@H](CC(=O)O)C(=O)N1CCC[C@H]1C(=O)N[C@@H](CCCNC(=N)N)C(=O)N2` (H-GCCSDPRCNMNNPD[sY]C-NH2; disulfide 2-8, 3-16), the IC50 in test [3] was 0.0646 µM. In test [1], this compound displayed a negative logarithm of the Ki (pKi) of 8.38. In addition, in test [2], the Ki is > 100 µM.

Regarding `CSCC[C@@H]1NC(=O)[C@H](CC(N)=O)NC(=O)[C@@H]2CSSC[C@H](NC(=O)CN)C(=O)N[C@@H](CSSC[C@@H](C(=O)O)NC(=O)[C@H](Cc3ccc(OS(=O)(=O)O)cc3)NC(=O)[C@H](CC(=O)O)NC(=O)[C@@H]3CCCN3C(=O)[C@H](CC(N)=O)NC(=O)[C@H](CC(N)=O)NC1=O)C(=O)N[C@@H](CO)C(=O)N[C@@H](CC(=O)O)C(=O)N1CCC[C@H]1C(=O)N[C@@H](CCCNC(=N)N)C(=O)N2` (H-GCCSDPRCNMNNPD[sY]C-OH; disulfide 2-8, 3-16), the half-inhibitory concentration (IC50) in test [3] was 0.501 µM. The same compound gave a negative logarithm of the Ki (pKi) in test [1] of 6.5. Besides, in test [2], the inhibitory constant (Ki) was > 100 µM.
